This is a sample that favours compounds with a hit; in the whole collection about 1% have one here.
IMP-1 inh = IMP-1 metallo-beta-lactamase inhibitors, primary screen, biochemical, epi-absorbance readout, Pseudomonas aeruginosa enzyme | metallo-beta-lactamase IMP-1 (Pseudomonas aeruginosa) | purified IMP-1, nitrocefin hydrolysis, epi-absorbance fluorescence | actives 0.45% (n = 290,000) | inhibition, % at 5.6 µM;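 active means inhibition above the mean plus 3 SD of all compounds in the same screening run, cut at about 4.5% in these data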;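 further: 0% = IMP-1 with DMSO and 100% = DMSO wells lacking enzyme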
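Material – recombinant IMP-1 enzyme, purified · Amount – IMP-1 0.2 nM before substrate addition · Medium – HEPES buffer pH 7.1 with ZnSO4 and Brij 35 · Timing – 25 °C, 15 min preincubation, 25 min reaction · Measured by – plate fluorescence quenching by hydrolysis product, ex 480/em 530 nm · Read-out – percent enzyme inhibition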
DNA FID counter = compounds displacing fluorescent DNA intercalator, primary screen, artefact control for HCV NS3 helicase inhibitor project, biochemical, FID fluorescence; DNA fluorescent intercalator displacement; actives 0.17% (n = 290,000); AID 1845, 2009; inhibition, % at 7.9 µM; in the data active means inhibition above about 37%;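 further: 0% = vehicle and 100% = reference compound; higher means more ethidium bromide displaced from hairpin DNA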
VIM-2 inh = VIM-2 metallo-beta-lactamase inhibitors, primary screen, biochemical, epi-absorbance readout, Pseudomonas aeruginosa enzyme; purified VIM-2, nitrocefin hydrolysis, epi-absorbance fluorescence; actives 0.89% (n = 290,000); inhibition, % at 5.6 µM;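 active means inhibition above the mean of all tested compounds plus 3 SD, cutoff set per screening run, cut at about 7.5% in these data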;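 further: red hydrolysis product quenches plate fluorescence so inhibitors raise well fluorescence; 0% = enzyme with DMSO and 100% = DMSO without enzyme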
RAD54 inh = inhibitors of human RAD54 branch migration, primary screen, biochemical, fluorescence, single point | AID 602329, 2012 | actives 0.14% (n = 360,000) | RAD54 Holliday junction branch migration, FAM/BHQ fluorescence | inhibition, % at 10.4 µM;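 active means mean normalized replicate activity at least 40 and at least half of replicates scoring 40 or more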;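 further: 0% = median of neutral control wells and 100% = median of positive control wells; inhibitors cause a drop in the FAM fluorescence signal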
Target sequence (Q92698 whole entry, looked up): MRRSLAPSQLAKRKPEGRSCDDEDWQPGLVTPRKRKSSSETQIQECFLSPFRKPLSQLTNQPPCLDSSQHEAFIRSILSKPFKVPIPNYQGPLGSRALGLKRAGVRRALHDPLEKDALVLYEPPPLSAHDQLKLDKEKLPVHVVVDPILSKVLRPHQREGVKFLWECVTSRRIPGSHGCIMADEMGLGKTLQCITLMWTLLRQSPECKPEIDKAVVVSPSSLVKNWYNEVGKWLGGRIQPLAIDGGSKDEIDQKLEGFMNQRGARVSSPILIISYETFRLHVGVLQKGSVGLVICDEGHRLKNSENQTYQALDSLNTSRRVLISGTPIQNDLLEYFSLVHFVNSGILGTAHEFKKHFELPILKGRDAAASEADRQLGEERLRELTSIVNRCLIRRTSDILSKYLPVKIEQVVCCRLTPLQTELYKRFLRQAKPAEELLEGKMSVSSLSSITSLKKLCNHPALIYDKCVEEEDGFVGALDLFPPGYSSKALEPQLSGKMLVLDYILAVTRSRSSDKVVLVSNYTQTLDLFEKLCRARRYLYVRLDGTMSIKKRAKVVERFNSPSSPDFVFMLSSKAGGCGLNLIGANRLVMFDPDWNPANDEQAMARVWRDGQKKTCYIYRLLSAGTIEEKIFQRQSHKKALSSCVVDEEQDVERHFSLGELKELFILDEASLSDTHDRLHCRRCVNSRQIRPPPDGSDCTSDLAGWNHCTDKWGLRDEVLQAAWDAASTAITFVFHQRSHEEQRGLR
PvdQ inh = P. aeruginosa PvdQ acylase inhibitors, primary screen, biochemical, fluorescence, plate reader and imaging, single point; actives 0.063% (n = 340,000); AID 488965, 2010; inhibition, % at 10 µM; PvdQ acylase [Pseudomonas aeruginosa LESB58]; purified PvdQ acylase; in the data active means inhibition above about 30%, passing the limit was not always enough;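 further: 0% = vehicle neutral wells and 100% = reference inhibitor wells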
An asterisk follows results filed as active; ? = inconclusive; · = no result shown.

SMILES | IMP-1 inh | DNA FID counter | VIM-2 inh | RAD54 inh | PvdQ inh
CCCC(=O)Nc1ccc2c(c1)C(=O)N(C)C[C@@H](OC)[C@@H](C)CN(Cc1ccccc1F)[C@H](C)CO2 | · | · | · | -10 | ·
FC(F)(F)c1cccc(-c2cc3nc(NCCCn4ccnc4)ccn3n2)c1 | · | · | · | 3 | ·
CCNC(=O)Nc1ccc2c(c1)C(=O)N(C)[C@H]1CC[C@H](CC(=O)NCCOC)O[C@@H]1CO2 | · | · | · | -1 | ·
Cc1c(CN(C)C)c2c(n1Cc1ccccc1)C(=O)c1ccc(Br)cc1-2 | 0 | 25 | -1 | 20 | -22
Cc1sc2ncnc(Sc3ccccc3C(=O)O)c2c1C | -2 | -8 | 7 | · | -4
CC1CCN(CCCNC(=O)c2ccc3c(Cl)c4c(nc3c2)CCCC4)CC1 | -1 | 18 | 11* | · | -9
NCc1cc2c3c(c1)CCCN3CCC2 | -2 | 31 | 9.0* | 55* | -3
COc1ccc(CCn2c(=N)c(C(=O)NCCN3CCOCC3)cc3c(=O)n4ccccc4nc32)cc1OC | 1 | 44* | 8.2* | ? | -7
Nc1cc(=O)[nH]c(SCC(=O)N2N=C(c3ccc(Cl)cc3)CC2c2ccco2)n1 (stereo not given) | 0 | -38 | 3 | · | -8
C=CCSc1nc2sc3c(c2c(=O)n1CC)CCC3 | -3 | -18 | 1 | -1 | -11
COc1cc(NC(=O)CSc2ncnc3c2cnn3Cc2ccccc2)cc(OC)c1 | 4.5* | -4 | -1 | -9 | 4
CC(C)Cc1nnc(NS(=O)(=O)Cc2ccccc2)s1 | -4 | -14 | 10* | 7 | -10
Cc1cc(N2CCCC2)nc2ccc(NC(=S)NCCCOC(C)C)cc12 | -3 | 17 | 0 | · | -7
O=C(/C=C/c1cccs1)c1cc(Cl)ccc1O | -3 | 2 | -4 | 5 | 77*
C[C@H](CO)N1C[C@H](C)[C@@H](CN(C)C)Oc2ccc(NC(=O)Cn3cnnn3)cc2C1=O | · | · | · | 14 | ·
CC(C)(C)C(=O)NC(=C(Cl)Cl)P(=O)(O)O | 0 | 0 | 10* | -2 | -9
Cc1ccc(Cn2nnc3c(=O)[nH]c(C4CCN(S(=O)(=O)c5ccc(F)cc5)CC4)nc32)cc1 | 18* | -28 | -3 | · | -8
O=C(OCC(=O)N1N=C(c2ccc(Cl)cc2)CC1c1ccco1)c1cccnc1 (stereo not given) | · | · | · | 3 | 8
CC(=O)NCCn1c(SCC(=O)OCc2ccccc2)nc2ccccc2c1=O | -3 | -27 | -2 | -5 | 1
O=C(Nc1ccc(F)c(F)c1)c1cc(S(=O)(=O)N2CCN(c3ccccn3)CC2)ccc1F | 4.6* | -4 | 1 | 0 | -6
Cn1ccnc1SCC(=O)c1cc2ccccc2o1 | 4.6* | -3 | 0 | 4 | -4
CCOC(=O)C1CCN(C(=O)c2cc3c(=O)n4ccccc4nc3s2)CC1 | -3 | -29 | 1 | 6 | -8
CCc1ccc(/C=C2/Sc3ccccc3N(CC(=O)NCCCN3CCOCC3)C2=O)cc1 | 0 | 54* | 3 | 12 | -11
O=C(C[C@H]1CC[C@@H](NC(=O)Nc2cc(F)ccc2F)[C@H](CO)O1)NCCCN1CCOCC1 | · | · | · | 7 | ·
Cc1cccc(-c2nc(NCCCN3CCOCC3)c3ccccc3n2)c1 | -4 | 53* | 7.7* | 31 | 4
SMILES | IMP-1 inh | DNA FID counter | VIM-2 inh | RAD54 inh | PvdQ inh
C[C@@H]1CN([C@H](C)CO)C(=O)c2cc(-c3ccc(F)cc3)cnc2O[C@@H]1CN(C)C(=O)NC1CCCC1 | · | · | · | -2 | ·
CCSc1nc(N)c2c3c(sc2n1)CN(C)CC3 | 0 | 17 | 8.5* | · | ·
Cc1ccc(-c2nnc(N3CCCCC3)c3ccccc23)cc1 | -2 | -34 | 2 | -8 | -4
Nc1c(C(=O)Nc2cccc(F)c2)nnn1-c1ccc2c(c1)OCCO2 | 18* | -3 | 4 | -2 | -8
CO[C@@H]1CN(C)C(=O)c2ccc(NC(=O)C3CCOCC3)cc2OC[C@@H](C)N(C(=O)c2ccccc2)C[C@@H]1C | · | · | · | 7 | ·
Cc1ccnc2nc(C(=O)OCC(=O)Nc3ccc4c(c3)OC(F)(F)O4)nn12 | 4.7* | 1 | 1 | · | -10
Cc1nc(-n2[nH]c3c(c2=O)CCCC3)[nH]c(=O)c1Cc1ccccc1 | -3 | -20 | -3 | -31 | -8
CN(CCO)c1cc(N(C)CCO)c([N+](=O)[O-])cc1[N+](=O)[O-] | -4 | 0 | -3 | · | 13
CC(C)(C)C(=O)NC(=S)Nc1ccccc1C(=O)Nc1ccccc1 | 17* | 1 | -1 | -4 | -7
C/C=C/c1ccc2c(c1)O[C@H](CN(C)C(=O)c1ccccn1)[C@H](C)CN([C@@H](C)CO)S2(=O)=O | · | · | · | 5 | ·
CC1CCN(c2ccccc2NC(=S)NC(=O)c2cccs2)CC1 | -4 | -10 | -2 | · | -10
COc1cccc(CN(C(=O)Cc2c[nH]c3ccccc23)C(C(=O)NC2CCCCC2)c2ccc(C)o2)c1 (stereo not given) | 22* | -37 | -2 | · | 10
NS(=O)(=O)c1ccc2c(c1)C1C=CCC1C(C1CC=CCC1)N2 (stereo not given) | 13* | -4 | 0 | -7 | -25
O=C(NCc1ccccc1)[C@H]1N[C@H]2c3ccc(-c4ccccc4)c(=O)n3C[C@H]2[C@@H]1CO | · | · | · | -4 | ·
COc1cc2cc(CN(CCCN3CCOCC3)C(=O)Nc3ccc(F)cc3)c(=O)[nH]c2cc1OC | 0 | 19 | 8.8* | · | -10
C=CCn1c(SCC(=O)N(C)C)nc2sc3c(c2c1=O)CCC3 | -1 | -42 | 8.4* | 4 | -2
COCc1cc(CN2CCCC2)c(O)c2ncccc12 | 0 | -5 | 8.2* | 15 | 0
C[C@@H]1CN([C@@H](C)CO)S(=O)(=O)c2ccc(C#C[C@@H](C)O)cc2O[C@H]1CN(C)C(=O)c1ccncc1 | · | · | · | -4 | ·
Cc1ccc(-n2nc3c(N4CCC(C(=O)N5CCC(C(N)=O)CC5)CC4)nnc(C)c3c2C)cc1 | -3 | 7 | 1 | -69 | -4
COc1cccc(NC(=O)c2ccccc2NS(C)(=O)=O)c1 | -5 | 94* | 0 | -5 | -6
CCN(CC)C(=O)COc1ccc2c3c(c(=O)oc2c1C)CCCC3 | 0 | -23 | 8.0* | -1 | -1
O=C(CN1CCOCC1)N1CCCCN2[C@H](CO)[C@H](c3ccc(C#Cc4ccccc4F)cc3)[C@@H]2C1 | · | · | · | -5 | ·
CC1CCCN(C2=C(NS(=O)(=O)c3ccc(Br)cc3)C(=O)c3ccccc3C2=O)C1 (stereo not given) | 1 | -6 | 11* | -8 | -7
NCCCn1c(C(=O)c2cc(Cl)c(N)c(Cl)c2)c2ccccc2[n+]1[O-] | · | · | · | 13 | -8
COc1ccc2c(Cl)c(C(=O)NN3CCN(C)CC3)sc2c1 | -1 | 7 | 8.5* | 3 | -4
O=C(Nc1ccc(F)cc1)c1ccc(NC(=O)C2CCCO2)cc1 (stereo not given) | 7.7* | -8 | -3 | 9 | -9
Cn1c(-c2ccc(Br)o2)nc2cc(Br)ccc21 | -1 | -6 | 8.0* | 3 | 5

Assay outcomes deposited in PubChem by several laboratories.
